Source: ChEMBL document CHEMBL4007430, “Synthesis and Cytostatic and Antiviral Profiling of Thieno-Fused 7-Deazapurine Ribonucleosides” (J Med Chem, 2017)

How the values were obtained:
CCRF-CEM [1] = experiment: Cell cycle arrest in human CCRF-CEM cells assessed as accumulation at G2/M phase at IC50 after 24 hrs by propidium iodide staining-based flow cytometric analysis (reference value: 14.70%); assay type: functional
CCRF-CEM [2] = experiment: Cell cycle arrest in human CCRF-CEM cells assessed as accumulation at S phase at IC50 after 24 hrs by propidium iodide staining-based flow cytometric analysis (reference value: 44.20%); assay type: functional
[3] = Cytotoxicity against human HuH7 cells; assay type: cell-based, Huh-7
[4] = Drug level in human BJ cells at 1 umol/L measured per 5 x 10^5 cells after 3 hrs by UPLC-MS/MS analysis; assay type: ADME, cell-based; settings: 1 µM
CCRF-CEM [5] = experiment: Inhibition of DNA synthesis in human CCRF-CEM cells assessed as decrease in BrdU incorporation by measuring synthesized DNA levels at IC50 after 24 hrs by propidium iodide staining-based flow cytometric analysis (reference value: 52.66%); assay type: functional
HCT-116 [6] = experiment: Cytotoxicity against p53 deficient human HCT116 cells assessed as cell growth inhibition after 72 hrs by MTS assay; assay type: functional, cell-based; settings: HCT-116, 72 h
Outline: (§1)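 Cells were exposed to compound for 3 days, then stained with MTS as a quantitative metabolic read-out. IC50 is the concentration that inhibits cell growth by 50%.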

U2OS = experiment: Cytotoxicity against human U2OS cells assessed as cell growth inhibition after 72 hrs by MTS assay; assay type: functional, cell-based
CCRF-CEM [7] = experiment: Induction of apoptosis in human CCRF-CEM cells assessed as accumulation at subG1 phase at 5 times IC50 after 24 hrs by propidium iodide staining-based flow cytometric analysis (reference value: 2.32%); assay type: functional
HepG2 = experiment: Cytotoxicity against human HepG2 cells assessed as reduction in cell viability after 72 hrs by XTT assay; assay type: functional, cell-based; settings: HepG2, 72 h
Outline: (§2)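 Cells were incubated with compound for 3 days. Viability was then measured with the XTT tetrazolium assay.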

A549 = experiment: Cytotoxicity against human A549 cells assessed as cell growth inhibition after 72 hrs by MTS assay; assay type: functional, cell-based; settings: A549, 72 h; outline: as §1
K562 = experiment: Cytotoxicity against human K562 cells assessed as cell growth inhibition after 72 hrs by MTS assay; assay type: functional, cell-based; settings: K562, 72 h; outline: as §1
[8] = Drug level in human HCT116 cells at 10 umol/L measured per 5 x 10^5 cells after 1 hr by UPLC-MS/MS analysis; assay type: ADME, cell-based; settings: hct-116, 1 h, 10 µM
MRC5 = experiment: Cytotoxicity against human MRC5 cells assessed as cell growth inhibition after 72 hrs by MTS assay; assay type: cell-based; settings: MRC5, 72 h; outline: as §1
CCRF-CEM [9] = experiment: Cytotoxicity against human CCRF-CEM cells assessed as cell growth inhibition after 72 hrs by MTS assay
[10] = Drug level in human BJ cells at 10 umol/L measured per 5 x 10^5 cells after 1 hr by UPLC-MS/MS analysis; assay type: ADME, cell-based; settings: 10 µM
HCT-116 [11] = experiment: Cytotoxicity against human HCT116 cells assessed as cell growth inhibition after 72 hrs by MTS assay; assay type: functional, cell-based; settings: HCT-116, 72 h; outline: as §1
Hepatitis C virus [12] = experiment: Anti-HCV activity against Hepatitis C virus genotype 2a infected in human Huh7 replicon cells after 96 hrs by luciferase reporter gene assay; assay type: functional, cell-based, Hepacivirus hominis; settings: Huh-7, 96 h
[13] = Drug level in human BJ cells at 10 umol/L measured per 5 x 10^5 cells after 3 hrs by UPLC-MS/MS analysis; assay type: ADME, cell-based; settings: 10 µM
CCRF-CEM [14] = experiment: Inhibition of mitosis in human CCRF-CEM cells assessed as pH3Ser10 positive cells after 24 hrs by flow cytometric analysis; assay type: functional, cell-based
CCRF-CEM [15] = experiment: Cell cycle arrest in human CCRF-CEM cells assessed as accumulation at G2/M phase at 5 times IC50 after 24 hrs by propidium iodide staining-based flow cytometric analysis (reference value: 14.70%); assay type: functional
[16] = Drug level in human HCT116 cells at 10 umol/L measured per 5 x 10^5 cells after 3 hrs by UPLC-MS/MS analysis; assay type: ADME, cell-based; settings: hct-116, 3 h, 10 µM
CCRF-CEM [17] = experiment: Cell cycle arrest in human CCRF-CEM cells assessed as accumulation at G0/G1 phase at IC50 after 24 hrs by propidium iodide staining-based flow cytometric analysis (reference value: 41.11%); assay type: functional
CCRF-CEM [18] = experiment: Induction of apoptosis in human CCRF-CEM cells assessed as accumulation at subG1 phase at IC50 after 24 hrs by propidium iodide staining-based flow cytometric analysis (reference value: 2.32%); assay type: functional
CCRF-CEM [19] = experiment: Inhibition of mitosis in human CCRF-CEM cells assessed as pH3Ser10 positive cells at 5 times IC50 after 24 hrs by flow cytometric analysis (reference value: 1.74%); assay type: functional
BJ = experiment: Cytotoxicity against human BJ cells assessed as cell growth inhibition after 72 hrs by MTS assay; assay type: cell-based; outline: as §1
CCRF-CEM [20] = experiment: Inhibition of RNA synthesis in human CCRF-CEM cells assessed as decrease in BrU incorporation by measuring synthesized RNA levels at IC50 after 24 hrs by propidium iodide staining-based flow cytometric method (reference value: 53.09%); assay type: functional
HeLa S3 = experiment: Cytotoxicity against human HeLaS3 cells assessed as reduction in cell viability after 72 hrs by XTT assay; assay type: functional, cell-based; settings: HeLa S3, 72 h; outline: as §2
CCRF-CEM [21] = experiment: Inhibition of RNA synthesis in human CCRF-CEM cells assessed as decrease in BrU incorporation by measuring synthesized RNA levels at 5 times IC50 after 24 hrs by propidium iodide staining-based flow cytometric method (reference value: 53.09%); assay type: functional
[22] = Drug level in human HCT116 cells at 1 umol/L measured per 5 x 10^5 cells after 1 hr by UPLC-MS/MS analysis; assay type: ADME, cell-based; settings: hct-116, 1 h, 1 µM
CCRF-CEM [23] = experiment: Cell cycle arrest in human CCRF-CEM cells assessed as accumulation at S phase at 5 times IC50 after 24 hrs by propidium iodide staining-based flow cytometric analysis (reference value: 44.20%); assay type: functional
[24] = Drug level in human HCT116 cells at 1 umol/L measured per 5 x 10^5 cells after 3 hrs by UPLC-MS/MS analysis; assay type: ADME, cell-based; settings: hct-116, 3 h, 1 µM
Hepatitis C virus [25] = experiment: Anti-HCV activity against Hepatitis C virus genotype 1b infected in human Huh7 replicon cells after 96 hrs by luciferase reporter gene assay; assay type: functional, cell-based, Hepacivirus hominis; settings: Huh-7, 96 h
[26] = Cytotoxicity against human K562-TAX cells assessed as cell growth inhibition after 72 hrs by MTS assay; assay type: functional, cell-based; outline: as §1
HL-60 = experiment: Cytotoxicity against human HL60 cells assessed as reduction in cell viability after 72 hrs by XTT assay; assay type: functional, cell-based; settings: HL-60, 72 h; outline: as §2
CCRF-CEM [27] = experiment: Inhibition of mitosis in human CCRF-CEM cells assessed as pH3Ser10 positive cells at IC50 after 24 hrs by flow cytometric analysis (reference value: 1.74%); assay type: functional
CCRF-CEM [28] = experiment: Inhibition of DNA synthesis in human CCRF-CEM cells assessed as decrease in BrdU incorporation by measuring synthesized DNA levels at 5 times IC50 after 24 hrs by propidium iodide staining-based flow cytometric analysis (reference value: 52.66%); assay type: functional
CCRF-CEM [29] = experiment: Cell cycle arrest in human CCRF-CEM cells assessed as accumulation at G0/G1 phase at 5 times IC50 after 24 hrs by propidium iodide staining-based flow cytometric analysis (reference value: 41.11%); assay type: functional
[30] = Cytotoxicity against mrp-1/mdr-1 overexpressing human CEM-DNR-bulk cells assessed as cell growth inhibition after 72 hrs by MTS assay; assay type: functional, cell-based
Outline: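 Cells were exposed to compound for 3 days, then stained with MTS as a quantitative metabolic read-out.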

[31] = Drug level in human BJ cells at 1 umol/L measured per 5 x 10^5 cells after 1 hr by UPLC-MS/MS analysis; assay type: ADME, cell-based; settings: 1 µM

`CSc1ncnc2c1c1ccsc1n2[C@@H]1O[C@H](CO)[C@@H](O)[C@H]1O` gave an Activity (CCRF-CEM [1]) of 11.83%, an Activity (CCRF-CEM [2]) of 47.81% and a CC50 [3] of over 44400 nM. For the same molecule, the Drug uptake [4] was 253.6 pmol, the “BrdU+ cells (%)” value (CCRF-CEM [5]) was 52.99% and the IC50 (HCT-116 [6]) was 270 nM. The IC50 (U2OS) was 350 nM, the Activity (CCRF-CEM [7]) was 3.53% and the IC50 (HepG2) was 680 nM. The IC50 (A549) was 800 nM, the IC50 (K562) was 510 nM and the Drug uptake [8] was 320.7 pmol. The IC50 (MRC5) was 46000 nM, the IC50 (CCRF-CEM [9]) was 200 nM and the Drug uptake [10] was 331.6 pmol. For the same molecule, the IC50 (HCT-116 [11]) was 200 nM, the EC50 (Hepatitis C virus [12]) was 800 nM and the Drug uptake [13] was 633.7 pmol. The Activity (CCRF-CEM [14]) was “Dose-dependent effect”, the Activity (CCRF-CEM [15]) was 13.58% and the Drug uptake [16] was 444 pmol. The Activity (CCRF-CEM [17]) was 40.36%, the Activity (CCRF-CEM [18]) was 2.79% and the “pH3Ser10+ cells (%)” value (CCRF-CEM [19]) was 1.13%. For the same molecule, the IC50 (BJ) was 6900 nM, the “BrU+ cells (%)” value (CCRF-CEM [20]) was 37.25% and the IC50 (HeLa S3) was 300 nM. The “BrU+ cells (%)” value (CCRF-CEM [21]) was 23.92%, the Drug uptake [22] was 278.5 pmol and the Activity (CCRF-CEM [23]) was 53.26%. For the same molecule, the Drug uptake [24] was 293.6 pmol, the EC50 (Hepatitis C virus [25]) was 130 nM and the IC50 [26] was over 50000 nM. For the same molecule, the IC50 (HL-60) was 860 nM, the “pH3Ser10+ cells (%)” value (CCRF-CEM [27]) was 1.36% and the “BrdU+ cells (%)” value (CCRF-CEM [28]) was 56.64%. For the same molecule, the Activity (CCRF-CEM [29]) was 33.16% and the IC50 [30] was over 50000 nM.

For `CSc1ncnc2c1c1sccc1n2[C@@H]1O[C@H](CO)[C@@H](O)[C@H]1O`, the Activity (CCRF-CEM [1]) was 21.65%, the Activity (CCRF-CEM [2]) was 34.12% and the CC50 [3] was over 44400 nM. The Drug uptake [4] was 1750.5 pmol, the “BrdU+ cells (%)” value (CCRF-CEM [5]) was 51.67% and the IC50 (HCT-116 [6]) was 90 nM. The IC50 (U2OS) was 460 nM, the Activity (CCRF-CEM [7]) was 18.15% and the IC50 (HepG2) was 360 nM. For the same molecule, the IC50 (A549) was 660 nM, the IC50 (K562) was 350 nM and the Drug uptake [8] was 525.5 pmol. It also gave an IC50 (MRC5) of 9010 nM, an IC50 (CCRF-CEM [9]) of 27 nM and a Drug uptake [10] of 2298.3 pmol. It also gave an IC50 (HCT-116 [11]) of 50 nM, an EC50 (Hepatitis C virus [12]) of 340 nM and a Drug uptake [13] of 3161.5 pmol. For the same molecule, the Drug uptake [31] was 711.7 pmol, the Activity (CCRF-CEM [14]) was “Dose-dependent effect” and the Activity (CCRF-CEM [15]) was 20.61%. It also gave a Drug uptake [16] of 1299 pmol, an Activity (CCRF-CEM [17]) of 44.14% and an Activity (CCRF-CEM [18]) of 10.83%. For the same molecule, the “pH3Ser10+ cells (%)” value (CCRF-CEM [19]) was 1.03%, the IC50 (BJ) was 1250 nM and the “BrU+ cells (%)” value (CCRF-CEM [20]) was 1.46%. The IC50 (HeLa S3) was 720 nM, the “BrU+ cells (%)” value (CCRF-CEM [21]) was 0.16% and the Drug uptake [22] was 105.4 pmol. It also gave an Activity (CCRF-CEM [23]) of 38.11%, a Drug uptake [24] of 602.8 pmol and an EC50 (Hepatitis C virus [25]) of 470 nM. For the same molecule, the IC50 [26] was 2200 nM, the IC50 (HL-60) was 510 nM and the “pH3Ser10+ cells (%)” value (CCRF-CEM [27]) was 1.92%. The “BrdU+ cells (%)” value (CCRF-CEM [28]) was 51.49%, the Activity (CCRF-CEM [29]) was 41.28% and the IC50 [30] was 1460 nM.
